Test results from paper PMC11031320 (Cell chemical biology, 2024).
Entries after “also recorded” stand apart in the source; their conditions may differ. Read-outs that look alike come from different tables or passages of the source.

How the values were obtained:
P. falciparum proteasome = type: biochemical, Plasmodium falciparum
P. berghei ANKA = test: Liver stage parasite load in HuH7 cells; type: cell-based, Plasmodium berghei; conditions: for EC50: Plasmodium berghei, Huh-7, 44 h, read-out: EC50, liver stage P. berghei; for relative P. berghei parasite load in HuH7 cells: at ~30 μM
PfHsp90 [1] = test: FITC-geldanamycin competitive binding assay; conditions: ratio of HsHsp90 to PfHsp90 affinity
PfHsp90 [2] = molecular target: T1, PfHsp90 (Plasmodium falciparum, UniProt Q8IC05); test: FITC-geldanamycin competitive binding assay
HsHsp90 [3] = molecular target: T2, HsHsp90 (Homo sapiens, UniProt P07900); test: FITC-geldanamycin competitive binding assay
HsHsp90 NBD E25D/K112R = HsHsp90 NBD E25D/K112R (Homo sapiens, UniProt P07900, E25D/K112R); test: FITC-GA competition, salt bridge double mutant HsHsp90 NBD; type: binding
[4] = molecular target: wild-type (WT) HsHsp90 nucleotide-binding domain (NBD) (Homo sapiens, UniProt P07900); test: FITC-GA competition, wild-type HsHsp90 nucleotide-binding domain
P. falciparum 3D7 = test: Asexual blood stage parasite inhibition assay; type: cell-based; conditions: Plasmodium falciparum, 3D7, 72 h, read-out: EC50, blood stage P. falciparum 3D7
Method in brief: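 Ring-stage 3D7 cultures (2% parasitemia, 1% hematocrit) were exposed to test compound at 0–50 μM (0.5% DMSO) for 72 h at 37 °C under 3% O2/5% CO2/92% N2. Controls were DMSO and quinacrine (1 μM). Cells were lysed in saponin/Triton X-100 buffer with 10X SYBR Green I and stained 24 h at RT in the dark. Fluorescence was read at Ex 485/Em 535 and normalized to controls. 2–3 replicates, 2–4 independent experiments.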

[5] = test system: HsHsp90 NBD L122I/G125S/A126G and Q23N; test: FITC-GA competition, other HsHsp90 NBD variants; type: binding, human; conditions: compared to WT HsHsp90 NBD
Method in brief: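 Fluorescence polarization displacement of 1.0 nM FITC-geldanamycin from each His-tagged human Hsp90 NBD variant (25 nM). Buffer was 20 mM HEPES pH 7.3, KCl, MgCl2, Na2MoO4, DTT, 0.01% NP-40. Test compound was dosed at 0–10 μM with 1% final DMSO. Plates were held overnight at 4 °C in the dark, then read at Ex 480/Em 535. Percent bound was normalized to protein-only and protein-free tracer controls. At least 4 independent determinations.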

HuH7 cells = test: HuH7 host cell viability; type: cell-based, human; conditions: at 10 μM
PfHsp90 [6] = molecular target: T1, PfHsp90; conditions: cited from earlier work
HsHsp90 [7] = molecular target: T2, HsHsp90; conditions: read-out: Kd of FITC-GA to full-length HsHsp90; cited from earlier work
26S proteasome = test: Native gel in-gel Suc-LLVY-AMC hydrolysis, 26S band; type: cell-based, Plasmodium falciparum
20S particles = test: Native gel in-gel Suc-LLVY-AMC hydrolysis, 20S band after SDS activation; type: cell-based, Plasmodium falciparum
[8] = test system: P. falciparum gametocytes (NF54 peg4-tdTomato); test: Gametocyte inhibition assay; type: cell-based; conditions: Plasmodium falciparum
[9] = lysate treated with epoxomicin vs DMSO
[10] = NF54, 24 h, read-out: early gametocyte viability
[11] = NF54, 240 h, read-out: late gametocyte viability
[12] = 10 μM, 3 hours, cycloheximide 50 μM co-treatment

CCOC(=O)NCc1ccc(-n2c(-c3cc(C(C)C)c(O)cc3O)n[nH]c2=S)cc1 [BX-2819]
reaction rate compared to DMSO control (P. falciparum proteasome; 100 μM BX-2819 with 3 μM purified PfHsp90): not different from the DMSO control | Suc-LLVY-AMC hydrolysis in PfHsp90-treated samples (P. falciparum proteasome; BX-2819 10–100 μM with PfHsp90 3 μM): reduced hydrolysis in a dose-dependent manner; also recorded: negated the increased rate | EC50 (P. berghei ANKA): 1500 ± 410 nM | relative P. berghei parasite load in HuH7 cells (P. berghei ANKA): near zero | selectivity to PfHsp90 over HsHsp90 (PfHsp90 [1]): 2.0 fold | Ki (PfHsp90 [2]): 24 ± 4.4 nM | displacement of FITC-GA from PfHsp90 (PfHsp90 [2]; BX-2819 10 μM): displaces FITC-GA | Ki (HsHsp90 [3]): 49 ± 4.3 nM | Ki (HsHsp90 NBD E25D/K112R): 13 ± 2.5 nM | Ki [4]: 19 ± 4 nM | EC50 (P. falciparum 3D7): 740 ± 34 nM | change in affinity for other HsHsp90 NBD constructs [5]: unaltered | decrease of HuH7 viability (HuH7 cells): ≤ 50%

CO[C@H]1/C=C\C=C(/C)C(=O)NC2=CC(=O)C(NCCCCCCNC(=S)Nc3ccc(-c4c5ccc(=O)cc-5oc5cc(O)ccc45)c(C(=O)O)c3)=C(C[C@@H](C)C[C@H](OC)[C@H](O)[C@@H](C)/C=C(\C)[C@@H]1OC(N)=O)C2=O [FITC-GA]
Kd (PfHsp90 [6]; read-out: Kd of FITC-GA to full-length PfHsp90): 42 nM | Kd (HsHsp90 [7]): 23 nM

CC[C@@H](C)Nc1cc(C(=O)NC2C[C@H]3CC[C@@H](C2)N3c2ccc(C(=O)C3CC3)cn2)c(C)cc1C(N)=O (stereo partly drawn) [XL888]
EC50 (P. berghei ANKA): 240 ± 45 nM | relative P. berghei parasite load in HuH7 cells (P. berghei ANKA): near zero | selectivity to PfHsp90 over HsHsp90 (PfHsp90 [1]): 4.8 fold | Ki (PfHsp90 [2]): 27 ± 7.8 nM | Ki (HsHsp90 [3]): 130 ± 30 nM | Ki (HsHsp90 NBD E25D/K112R): 9.6 ± 1.6 nM | improvement in affinity to E25D/K112R double mutant compared to WT HsHsp90 NBD (HsHsp90 NBD E25D/K112R): 7 fold | Ki [4]: 68 ± 23 nM | EC50 (P. falciparum 3D7): 330 ± 110 nM | change in affinity for other HsHsp90 NBD constructs [5]: no significant differences | decrease of HuH7 viability (HuH7 cells): ≤ 50%

CC(C)C[C@H](NC(=O)[C@H](Cc1ccccc1)NC(=O)c1cnccn1)B(O)O [bortezomib]
Suc-LLVY-AMC hydrolysis in P. falciparum lysate (P. falciparum proteasome; bortezomib 25 μM, 180 min, compared to DMSO): significantly reduced; also recorded: decreased total hydrolysis

CC[C@H](C)[C@H](NC(=O)[C@H]([C@@H](C)CC)N(C)C(C)=O)C(=O)N[C@H](C(=O)N[C@@H](CC(C)C)C(=O)[C@@]1(C)CO1)[C@@H](C)O [epoxomicin]
26S band (26S proteasome; [9]): reduced | activated 20S band (20S particles; [9]): reduced

COC1=C2C[C@@H](C)C[C@H](OC)[C@H](O)[C@@H](C)/C=C(\C)[C@H](OC(N)=O)[C@@H](OC)/C=C\C=C(/C)C(=O)NC(=CC1=O)C2=O [geldanamycin]
viability at 1 µM [8, 10]: 37% | viability at 10 µM [8, 10]: 16% | viability at 1 µM [8, 11]: 71% | viability at 10 µM [8, 11]: 56% | proportion of active 26S proteasomes compared to DMSO control (26S proteasome; [12]): 63% | latent 20S particles (after activation) compared to DMSO control (20S particles; [12]): 158%

COc1ccc2c(c1)[nH]c1c(C)nccc12 [harmine]
affinity (PfHsp90 [6]): micromolar
